# Assay results published in ChEMBL document CHEMBL2040825, “Synthesis and cytotoxicity of 3,4-disubstituted-5-(3,4,5-trimethoxyphenyl)-4H-1,2,4-triazoles and novel 5,6-dihydro-[1,2,4]triazolo[3,4-b][1,3,4]thiadiazole derivatives bearing 3,4,5-trimethoxyphenyl moiety” (Bioorg Med Chem Lett, 2012).
# pIC50: −log10 of the molar value.
# How the values were obtained:
# Assay type in all cases: functional, cell-based
# MKN-45 = test: Cytotoxicity against human MKN45 cells after 48 hrs by MTT assay; conditions: MKN-45, 48 h
# How it was run: (§1)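 Cells grown in DMEM with 10% FBS and passaged by trypsinization at 70-80% confluence. Seeding density was 8 × 10^4 cells/well for MKN45, HT-29 and MCF-7 and 5 × 10^4 cells/well for HepG2, then 24 h attachment at 37 °C. Compounds from 10 mM DMSO stock were diluted in medium and applied for 48 h at 37 °C, with 0.1% DMSO as negative control.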
# MCF7 = test: Cytotoxicity against human MCF7 cells after 48 hrs by MTT assay; conditions: MCF7, 48 h; how it was run: as §1
# HT-29 = test: Cytotoxicity against human HT-29 cells after 48 hrs by MTT assay; conditions: HT-29, 48 h; how it was run: as §1
# HepG2 = test: Cytotoxicity against human HepG2 cells after 48 hrs by MTT assay; conditions: HepG2, 48 h; how it was run: as §1
Compound,pIC50 (MKN-45),pIC50 (MCF7),pIC50 (HT-29),pIC50 (HepG2)
COc1cc(-c2nnc(SC)n2/N=C/c2ccccc2)cc(OC)c1OC,4.55,< 3.70,< 3.70,< 3.70
COc1cc(-c2nnc(SCc3ccccc3)n2/N=C/c2ccccc2)cc(OC)c1OC,< 3.70,< 3.70,< 3.70,< 3.70
COc1cc(-c2nnc(SCc3ccc(F)cc3)n2/N=C/c2ccccc2)cc(OC)c1OC,< 3.70,< 3.70,< 3.70,< 3.70
COc1cc(-c2nnc(SCc3ccccc3Cl)n2/N=C/c2ccccc2)cc(OC)c1OC,< 3.70,< 3.70,< 3.70,4.50
COc1ccc(/C=N/n2c(SC)nnc2-c2cc(OC)c(OC)c(OC)c2)c(OC)c1,< 3.70,< 3.70,3.84,< 3.70
COc1ccc(/C=N/n2c(SCc3ccc(F)cc3)nnc2-c2cc(OC)c(OC)c(OC)c2)c(OC)c1,< 3.70,< 3.70,3.90,< 3.70
COc1ccc(/C=N/n2c(SCc3ccccc3Cl)nnc2-c2cc(OC)c(OC)c(OC)c2)c(OC)c1,< 3.70,4.20,< 3.70,< 3.70
COc1ccc(/C=N/n2c(SCc3ccccc3)nnc2-c2cc(OC)c(OC)c(OC)c2)c(OC)c1,4.31,3.82,< 3.70,4.22
CCOC(=O)CSc1nnc(-c2cc(OC)c(OC)c(OC)c2)n1/N=C/c1ccc(OC)cc1OC,< 3.70,< 3.70,< 3.70,< 3.70
COc1cc(-c2nnc3n2NC(CC(=O)c2ccc(C)cc2)(c2ccccc2)S3)cc(OC)c1OC (stereo not given),5.13,< 3.70,3.82,6.24
CCOC(=O)CC1(c2ccccc2)Nn2c(nnc2-c2cc(OC)c(OC)c(OC)c2)S1 (stereo not given),< 3.70,< 3.70,< 3.70,< 3.70
COc1ccc(C2(CC(=O)c3ccc(C)cc3)Nn3c(nnc3-c3cc(OC)c(OC)c(OC)c3)S2)c(OC)c1 (stereo not given),4.86,4.96,4.18,5.50
COc1cccc2c1C(=O)c1c(O)c3c(c(O)c1C2=O)C[C@@](O)(C(=O)CO)C[C@@H]3O[C@H]1C[C@H](N)[C@H](O)[C@H](C)O1 [DOXORUBICIN],6.77,,,5.25
